Experimental data as given in ChEMBL document CHEMBL3792308, “Synthesis and Evaluation of 2,6-Modified Purine 2'-C-Methyl Ribonucleosides as Inhibitors of HCV Replication” (ACS Med Chem Lett, 2016).
The source made the active and inactive calls. The rule behind the calls is not given here.

Assays:
[1] = Cytotoxicity against human CEM cells after 6 days by trypan blue exclusion assay; type: cell-based; settings: CEM (CCRF-CEM) cells
[2] = Cytotoxicity against human HuH7 cells infected with HCV assessed as reduction in cellular rRNA level after 96 hrs by qRT-PCR analysis; type: cell-based, Huh-7
Outline: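 Huh7 toxicity was read in the same wells as the replicon assay, by extracting and amplifying cellular rRNA alongside HCV RNA.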

[3] = Cytotoxicity against human PBMC after 6 days by trypan blue exclusion assay; type: cell-based; settings: PBMC (peripheral blood mononuclear cells)
[4] = Cytotoxicity against African green monkey Vero cells after 3 days by hemocytometry; type: cell-based; settings: chlorocebus sabaeus
Hepatitis C virus = assay: Antiviral activity against HCV infected in HuH7 Clone B cells assessed as inhibition of viral replication after 5 days by RT-PCR method; type: functional, organism-based, Hepacivirus hominis; settings: 120 h
Outline: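 Huh7 cells carrying a subgenomic HCV replicon; HCV RNA extracted and amplified to measure replication inhibition. Tested up to 10 μM, and EC50 and EC90 are reported.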

[5] = Drug metabolism in human HuH7 cells assessed as 2'-beta-C-methylguanosine-5'-triphosphate formation at 50 uM after 4 hrs by LC-MS/MS analysis; type: ADME, cell-based; settings: huh-7, 4 h
Outline: (§1)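 Huh7 cells incubated with 50 μM compound for 4 h at 37 °C, then washed with phosphate-buffered saline. Intracellular metabolites extracted with 70% ice-cold methanol in water and identified by LC–MS/MS, with nucleoside mono-, di- and triphosphate levels quantified.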

[6] = Drug level in human HuH7 cells treated with 2-Amino-6-[N-(t-butyloxycarbonyl)aminoxy]-9H-(2'-C-methyl-beta-D-ribofuranosyl)-purine at 50 uM after 4 hrs by LC-MS/MS analysis; type: ADME, cell-based; settings: huh-7, 4 h; outline: as §1
[7] = Drug level in human HuH7 cells treated with Ethyl((((2R,3S,4R,5R)-5-(2-amino-6-(((tert-butoxycarbonyl)amino)oxy)-9H-purin-9-yl)-3,4-dihydroxy-4-methyltetrahydrofuran-2-yl)methoxy)(phenoxy)phosphoryl)-Lalaninate at 50 uM after 4 hrs by LC-MS/MS analysis; type: ADME, cell-based; settings: huh-7, 4 h; outline: as §1
Homo sapiens = species: Homo sapiens; assay: Inhibition of host RNA polymerase 2 (unknown origin) up to 100 uM
Outline: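 Host RNA polymerase II was tested with nucleoside triphosphate up to 100 μM. α-Amanitin served as the positive control.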

[8] = Inhibition of HCV C-terminal his-tagged NS5B delta21 RNA dependent RNA polymerase assessed as inhibition of full-length 20mer RNA product formation after 120 mins by PAGE method in presence of 32P-radiolabeled GpG primer; design: species or system Hepacivirus hominis
Outline: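 HCV NS5B polymerase RNA synthesis on a 20mer RNA template, run with increasing triphosphate concentrations up to 100 μM. Products resolved to follow incorporation and pausing sites opposite template uridines.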

[9] = Drug level in human HuH7 cells treated with Ethyl((((2R,3R,4R,5R)-5-(6-amino-2-fluoro-9H-purin-9-yl)-3,4-dihydroxy-4-methyltetrahydrofuran-2-yl)methoxy)(phenoxy)phosphoryl)-L-alaninate at 50 uM after 4 hrs by LC-MS/MS analysis; type: ADME, cell-based; settings: huh-7, 4 h; outline: as §1
[10] = molecular target: DNA-directed RNA polymerase, mitochondrial (Homo sapiens) (UniProt O00411); assay: Activity at human mitochondrial RNA polymerase assessed as compound incorporation into RNA up to 100 uM relative to ATP
DNA-directed RNA polymerase, mitochondrial (Homo sapiens), sequence (O00411 whole entry): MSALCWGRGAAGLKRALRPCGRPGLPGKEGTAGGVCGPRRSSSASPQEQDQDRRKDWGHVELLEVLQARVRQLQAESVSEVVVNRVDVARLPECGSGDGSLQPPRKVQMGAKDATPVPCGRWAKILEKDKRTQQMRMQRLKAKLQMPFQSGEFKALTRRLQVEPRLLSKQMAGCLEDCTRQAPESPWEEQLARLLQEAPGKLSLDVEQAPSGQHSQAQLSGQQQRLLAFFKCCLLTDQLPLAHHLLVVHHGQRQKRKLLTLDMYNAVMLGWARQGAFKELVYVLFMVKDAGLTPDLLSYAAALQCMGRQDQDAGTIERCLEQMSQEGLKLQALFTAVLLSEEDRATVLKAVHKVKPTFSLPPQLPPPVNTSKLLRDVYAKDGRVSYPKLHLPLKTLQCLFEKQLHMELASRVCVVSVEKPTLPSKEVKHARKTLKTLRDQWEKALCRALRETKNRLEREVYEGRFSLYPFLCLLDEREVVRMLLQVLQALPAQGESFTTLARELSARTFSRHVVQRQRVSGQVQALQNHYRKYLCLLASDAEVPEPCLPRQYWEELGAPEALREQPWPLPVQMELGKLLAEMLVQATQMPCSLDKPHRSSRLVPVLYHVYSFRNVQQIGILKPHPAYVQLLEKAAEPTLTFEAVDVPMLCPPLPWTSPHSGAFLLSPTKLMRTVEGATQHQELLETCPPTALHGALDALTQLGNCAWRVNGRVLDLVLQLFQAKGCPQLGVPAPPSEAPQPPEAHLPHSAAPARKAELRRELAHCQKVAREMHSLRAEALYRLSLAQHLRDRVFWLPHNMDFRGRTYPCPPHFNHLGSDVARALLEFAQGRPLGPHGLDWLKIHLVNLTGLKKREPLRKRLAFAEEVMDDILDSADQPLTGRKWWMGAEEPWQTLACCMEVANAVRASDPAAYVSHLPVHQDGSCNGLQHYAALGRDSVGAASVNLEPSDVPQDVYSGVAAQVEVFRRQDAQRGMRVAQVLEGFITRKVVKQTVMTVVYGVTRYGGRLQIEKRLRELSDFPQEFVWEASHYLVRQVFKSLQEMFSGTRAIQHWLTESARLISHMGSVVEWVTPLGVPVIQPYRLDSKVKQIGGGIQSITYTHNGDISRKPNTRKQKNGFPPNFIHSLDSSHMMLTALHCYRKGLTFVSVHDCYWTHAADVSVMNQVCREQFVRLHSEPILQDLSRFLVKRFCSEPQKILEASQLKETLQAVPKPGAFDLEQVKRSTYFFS
Outline: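 Human mitochondrial RNA polymerase (POLRMT) incorporation of nucleoside triphosphate, tested up to 100 μM and expressed as percent incorporation normalized to ATP.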

[11] = Drug level in human HuH7 cells treated with (2R,3R,4R,5R)-2-(6-amino-2-fluoro-9H-purin-9-yl)-5-(hydroxymethyl)-3-methyltetrahydrofuran-3,4-diol at 50 uM after 4 hrs by LC-MS/MS analysis; type: ADME, cell-based; settings: huh-7, 4 h; outline: as §1
[12] = Drug metabolism in human HuH7 cells assessed as formation of ((2R,3R,4R,5R)-5-(6-amino-2-fluoro-9H-purin-9-yl)-3,4-dihydroxy-4-methyltetrahydrofuran-2-yl)methyl tetrahydro triphosphate at 50 uM after 4 hrs by LC-MS/MS analysis; type: ADME, cell-based; settings: huh-7, 4 h; outline: as §1
[13] = Drug metabolism in human HuH7 cells assessed as nucleoside triphosphate derivative formation at 50 uM after 4 hrs by LC-MS/MS analysis; type: ADME, cell-based; settings: huh-7, 4 h; outline: as §1
[14] = Drug metabolism in human HuH7 cells assessed as nucleoside monophosphate derivative formation at 50 uM after 4 hrs by LC-MS/MS analysis; type: ADME, cell-based; settings: huh-7, 4 h; outline: as §1
[15] = Drug metabolism in human HuH7 cells assessed as nucleoside diphosphate derivative formation at 50 uM after 4 hrs by LC-MS/MS analysis; type: ADME, cell-based; settings: huh-7, 4 h; outline: as §1
[16] = Inhibition of host RNA polymerase 2 (unknown origin); design: species or system Homo sapiens
Outline: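 Host RNA polymerase II inhibition assay with the nucleoside triphosphate tested at concentrations up to 100 μM. α-Amanitin was included as the positive control.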

| Structure (SMILES) | CC50 at 144 h [1] | CC50 at 96 h [2] | CC50 at 144 h [3] | CC50 at 72 h [4] | EC50 (Hepatitis C virus) | EC90 (Hepatitis C virus) | other results |
| --- | --- | --- | --- | --- | --- | --- | --- |
| CC(C)(C)OC(=O)NOc1nc(N)nc2c1ncn2[C@@H]1O[C@H](CO)[C@@H](O)[C@@]1(C)O | > 100 µM | > 10 µM | > 100 µM | > 100 µM | 0.9 µM | 8.4 µM | Drug metabolism [5]: metabolite_detected |
| C[C@@]1(O)[C@H](O)[C@@H](COP(=O)(O)OP(=O)(O)OP(=O)(O)O)O[C@H]1n1cnc2c(=O)[nH]c(N)nc21 [INX-09114] |  |  |  |  |  |  | Drug metabolism [6]: metabolite_detected; Drug metabolism [7]: metabolite_detected |
| C[C@@]1(O)[C@H](O)[C@@H](COP(=O)(O)OP(=O)(O)OP(=O)(O)O)O[C@H]1n1cnc2c(N)nc(F)nc21 |  |  |  |  |  |  | inhibition (Homo sapiens): inactive; Ki [8]: 32 µM; Drug metabolism [9]: metabolite_detected; Activity [10]: 11%; Drug metabolism [11]: metabolite_detected |
| C[C@@]1(O)[C@H](O)[C@@H](CO)O[C@H]1n1cnc2c(N)nc(F)nc21 | > 100 µM | > 10 µM | > 100 µM | > 100 µM | > 10 µM | > 10 µM | Drug metabolism [12]: metabolite_detected |
| CCOC(=O)[C@H](C)NP(=O)(OC[C@H]1O[C@@H](n2cnc3c(ONC(=O)OC(C)(C)C)nc(N)nc32)[C@](C)(O)[C@@H]1O)Oc1ccccc1 (some centres undefined) | 39 µM | > 10 µM | > 100 µM | > 100 µM | 0.3 µM | 0.9 µM | Drug metabolism [5]: metabolite_detected |
| CCOC(=O)[C@H](C)NP(=O)(OC[C@H]1O[C@@H](n2cnc3c(N)nc(F)nc32)[C@](C)(O)[C@@H]1O)Oc1ccccc1 (some centres undefined) | > 100 µM | > 10 µM | > 100 µM | > 100 µM | 2.7 µM | 8.3 µM | Drug metabolism [13]: metabolite_detected; Drug metabolism [14]: metabolite_detected; Drug metabolism [12]: metabolite_detected; Drug metabolism [15]: metabolite_detected |
| CC[C@H](C)[C@@H]1NC(=O)CNC(=O)[C@@H]2Cc3c([nH]c4cc(O)ccc34)[S+]([O-])C[C@H](NC(=O)CNC1=O)C(=O)N[C@@H](CC(N)=O)C(=O)N1C[C@H](O)C[C@H]1C(=O)N[C@@H]([C@@H](C)[C@@H](O)CO)C(=O)N2 (some centres undefined) |  |  |  |  |  |  | IC50 [16]: 0.0025 µM |
